Assay results from ChEMBL document CHEMBL5678801, “A benzothiophene inhibitor of mitogen-activated protein kinase-activated protein kinase 2 inhibits tumor necrosis factor alpha production and has oral anti-inflammatory efficacy in acute and chronic models of inflammation” (J Pharmacol Exp Ther, 2010).

Assays:
Rattus norvegicus [1] = assay: Antiarthritic activity in chronic SCW-induced arthritis Lewis rat model assessed as inhibition of chronic paw swelling administered twice daily via oral gavage for 10 to 21 days; assay type: organism-based; settings: time 10-21 day
How it was run: (§1)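 Female Lewis rats (125-140 g) received a single i.p. streptococcal cell wall injection. Animals showing the acute phase were pooled, 4-8 per group over three experiments. Dosing was oral gavage b.i.d., days 10-21, in methylcellulose-Tween-20 vehicle. Hind paw volume was read by displacement plethysmometer on day 21, as % inhibition of swelling. Plasma was sampled up to 11 h after the last dose, 3 rats per dose. ED values came from fitted curves.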

[2] = Antiinflammatory activity in human Whole blood cell assessed as inhibition of LPS induced IL-1 beta production preincubated for 1 hr followed by LPS stimulation and measured after 16 hrs by MSD analysis; assay type: functional, cell-based
How it was run: (§2)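 Human whole blood was stimulated ex vivo with LPS 100 ng/ml. Plasma cytokines were read by MSD 4-plex: TNFα at 4 h; IL-1β, IL-6 and IL-8 at 16 h. Data are means ±S.E.M. of two independent experiments in duplicate, three donors. IC50 by 4-parameter nonlinear regression.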

[3] = biological target: T1, Mitogen-activated protein kinase kinase kinase 5 (Homo sapiens, UniProt Q99683); assay: Inhibition of ASK1 (unknown origin)
T1 sequence (Q99683 whole entry): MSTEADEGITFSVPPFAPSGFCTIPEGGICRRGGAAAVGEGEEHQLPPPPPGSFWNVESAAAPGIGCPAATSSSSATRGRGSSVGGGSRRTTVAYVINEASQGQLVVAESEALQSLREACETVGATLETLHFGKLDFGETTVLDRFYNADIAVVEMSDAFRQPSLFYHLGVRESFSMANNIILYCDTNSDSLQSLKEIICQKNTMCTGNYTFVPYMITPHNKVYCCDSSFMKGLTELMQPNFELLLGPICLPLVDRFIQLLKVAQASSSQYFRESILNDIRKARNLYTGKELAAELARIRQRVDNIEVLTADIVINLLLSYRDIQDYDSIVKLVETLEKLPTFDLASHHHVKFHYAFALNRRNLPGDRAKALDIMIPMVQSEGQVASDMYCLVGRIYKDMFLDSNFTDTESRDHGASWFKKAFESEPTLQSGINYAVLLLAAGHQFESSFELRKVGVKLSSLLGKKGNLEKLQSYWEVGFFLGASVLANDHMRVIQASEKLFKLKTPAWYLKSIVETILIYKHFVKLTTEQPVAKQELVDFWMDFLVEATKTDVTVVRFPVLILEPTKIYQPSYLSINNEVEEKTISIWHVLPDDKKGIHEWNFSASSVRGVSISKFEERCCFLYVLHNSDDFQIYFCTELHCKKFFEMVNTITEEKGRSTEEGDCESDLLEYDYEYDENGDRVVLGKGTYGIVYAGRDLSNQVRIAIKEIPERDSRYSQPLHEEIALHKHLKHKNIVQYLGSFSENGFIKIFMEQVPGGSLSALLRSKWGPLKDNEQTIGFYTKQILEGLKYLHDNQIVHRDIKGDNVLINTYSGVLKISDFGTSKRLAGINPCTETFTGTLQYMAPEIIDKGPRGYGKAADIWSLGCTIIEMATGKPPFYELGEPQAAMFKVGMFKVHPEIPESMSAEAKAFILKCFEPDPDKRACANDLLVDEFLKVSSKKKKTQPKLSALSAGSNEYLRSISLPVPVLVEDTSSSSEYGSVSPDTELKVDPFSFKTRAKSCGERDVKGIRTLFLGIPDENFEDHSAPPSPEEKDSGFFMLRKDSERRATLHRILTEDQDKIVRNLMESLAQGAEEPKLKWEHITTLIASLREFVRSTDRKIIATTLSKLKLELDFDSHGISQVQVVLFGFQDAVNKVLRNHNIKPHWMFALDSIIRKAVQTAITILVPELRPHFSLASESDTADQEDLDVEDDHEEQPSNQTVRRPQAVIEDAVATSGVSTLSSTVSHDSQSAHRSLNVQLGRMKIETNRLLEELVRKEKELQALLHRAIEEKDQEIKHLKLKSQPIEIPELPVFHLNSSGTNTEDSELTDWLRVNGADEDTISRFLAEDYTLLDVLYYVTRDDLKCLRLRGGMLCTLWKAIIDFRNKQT
How it was run: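 Kinase panel: 200 kinases were first screened at 1 μM inhibitor for percent inhibition. Those above 50% inhibition were then titrated for IC50. MgATP was fixed at the Km(app) determined for each enzyme.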

[4] = Plasma concentration in po dosed LPS-induced Lewis rat model at ED80 concentration measured after 5.5 hrs of initial dose by LC-MS/MS analysis; assay type: ADME, organism-based
How it was run: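 Male Lewis rats (225-250 g, 5 per group) were fasted 18 h, then dosed orally at 0.2-60 mg/kg as a suspension in 0.5% methylcellulose/0.025% Tween 20. LPS 1 mg/kg was given i.v. 4 h later. Blood was taken by cardiac puncture 90 min after LPS. Serum TNFα was read by ELISA and drug by LC-MS/MS, three independent experiments. 4-parameter fit. Unbound values were corrected with measured rat plasma protein binding.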

Rattus norvegicus [5] = species: Rattus norvegicus; assay: Inhibition of rat MK2 assessed as unbound fraction
[6] = Cmax in chronic SCW-induced arthritis Lewis rat model plasma at ED50 concentration; assay type: ADME, cell-free; how it was run: as §1
[7] = Antiinflammatory activity in human PBMC cells assessed as inhibition of LPS induced IL-8 production preincubated for 1 hr followed by LPS stimulation and measured after 16 hrs by MSD analysis; assay type: functional, cell-based
How it was run: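 Human PBMCs were pretreated with compound for 1 h (<1% DMSO final), then stimulated with LPS 100 ng/ml at 37°C. Cytokines in culture media were read by MSD 4-plex: TNFα at 4 h; IL-1β, IL-6 and IL-8 at 16 h. Data are means ±S.E.M. of two independent experiments in duplicate, three donors. IC50 by 4-parameter nonlinear regression.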

[8] = Inhibition of IL-8 production in LPS induced human Whole blood cell preincubated with compound for 1 hr followed by LPS induction and measured after 16 hrs; assay type: functional, cell-based; how it was run: as §2
[9] = biological target: MAP kinase-activated protein kinase 3 (Homo sapiens, UniProt Q16644); assay: Inhibition of recombinant MK3 (unknown origin) expressed in Escherichia coli using KKKALSRQLSVAA as substrate incubated for 1 hr followed by substrate addition in presence of ATP
How it was run: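 Recombinant kinase first activated with activated p38α (1:50 molar ratio) and 250 μM ATP for 1 hr at 30°C. Activity measured by 33P-labelled product peptide, separated by ion exchange. MgATP fixed at the Km(app) determined for each enzyme. IC50 values from duplicate experiments.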

[10] = Oral bioavailability in Sprague-Dawley rat at 3 mg/kg measured upto 24 hrs by […] analysis; assay type: ADME, organism-based; settings: in vivo
How it was run: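 Male Sprague-Dawley rats (275-300 g), carotid-catheterized and acclimated overnight. Dosing was i.v. at 1 mpk (n=2) in 70% saline/20% PEG-400/10% ethanol, or oral at 3 mpk (n=3) as a suspension in 0.5% HPMC/Tween. Plasma drug was measured by LC-MS/MS. Cmax and Tmax were read from individual profiles. t½ came from the terminal log-linear slope and AUC by the linear trapezoidal rule. CL = dose/AUC0-∞, Vdss = CL×MRT, F = dose-normalized AUC po/iv.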

Chain of MAP kinase-activated protein kinase 3 (Q16644 whole entry): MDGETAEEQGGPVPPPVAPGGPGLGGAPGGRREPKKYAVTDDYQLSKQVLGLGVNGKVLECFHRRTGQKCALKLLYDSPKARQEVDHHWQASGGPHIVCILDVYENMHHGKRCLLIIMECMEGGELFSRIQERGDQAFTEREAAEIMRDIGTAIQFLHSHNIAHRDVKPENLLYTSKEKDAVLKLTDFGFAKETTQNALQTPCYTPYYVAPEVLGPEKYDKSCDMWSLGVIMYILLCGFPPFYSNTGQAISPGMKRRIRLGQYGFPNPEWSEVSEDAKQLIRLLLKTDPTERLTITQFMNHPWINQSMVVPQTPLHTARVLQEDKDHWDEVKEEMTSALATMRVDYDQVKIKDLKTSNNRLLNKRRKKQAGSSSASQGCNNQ

Cc1ccc(-c2ccc3c(ccc4sc5c(c43)NC[C@@H](C)NC5=O)n2)cn1
ED50 (Rattus norvegicus [1]; Rattus norvegicus, Lewis): 20 mg/kg
ED80 (Rattus norvegicus [1]; rat, in vivo, po): 50 mg/kg
IC50 [2]: > 20 µM
IC50 [3]: 0.06 µM
concentration at 5.5 h [4]: 4.2 µM
fEC50 (Rattus norvegicus [5]): 110 nM
Cmax [6]: 11 µM
IC50 [7]: 2.59 µM
IC50 [8]: > 25 µM
IC50 [9]: 0.053 µM
bioavailability [10]: 46%
